Assay results: ChEMBL document CHEMBL5724801, “EUbOPEN Chemogenomics Library - Multiplex” (2024)
Values joined by “and” are separate entries in the source; they are usually repeats but may differ in a detail not shown here. Equal entries are not always repeated.

Test system: Fibroblast
Test: Multiplex assay against human fibroblast
Assay type: toxicity, cell-based
Summary of the method: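 On a CQ1 microscope at 37°C and 5% CO2, live cells were imaged after compound addition. They had been stained at seeding with Hoechst33342, BioTracker Green Microtubule Cytoskeleton Dye, MitoTracker Red and Annexin V Alexa Fluor 680. CellPathfinder machine-learning gating assigned cells to Hoechst high-intensity objects or normal cells, normal cells to healthy, pyknosed or fragmented nuclei, and pyknosed cells to mitotic or apoptotic. Tubulin, mitochondrial-mass and membrane-permeability phenotypes are per cents of healthy-nucleus cells.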

[1] = 12 h, 1 µM, compound concentration 1 uM
[2] = 12 h, 10 µM, compound concentration 10 uM
[3] = 24 h, 1 µM, compound concentration 1 uM
[4] = 24 h, 10 µM, compound concentration 10 uM
[5] = 48 h, 1 µM, compound concentration 1 uM
[6] = 48 h, 10 µM, compound concentration 10 uM

CC[C@H]1OC(=O)[C@H](C)[C@@H](O[C@H]2C[C@@](C)(OC)[C@@H](O)[C@H](C)O2)[C@H](C)[C@@H](O[C@@H]2O[C@H](C)C[C@H](N(C)C)[C@H]2O)[C@@]2(C)CC(C)=C(O2)[C@H](C)[C@@H](O)[C@]1(C)O
Population Apoptotic (%) [1]: 37% and 46% | Population Fragmented Nuclei (%) [1]: 13% and 23% | Population Healthy Nuclei (%) [1]: 72% and 57% | Population Hoechst High Intensity Objects (%) [1]: 2% and 3% | Population Membrane Permeable-Phenotype (%) [1]: 0% and 9% | Population Mitochondria Different-Phenotype (%) [1]: 8% and 6% | Population Mitotic Cells (%) [1]: 62% and 53% | Population Normal (%) [1]: 97% and 96% | Population Pyknosed Nuclei (%) [1]: 13% and 18% | Population Tubulin-Different-Phenotype (%) [1]: 40% and 53% | Total Cell Count [1]: 176 and 170 | Population Apoptotic (%) [2]: 48% and 40% | Population Fragmented Nuclei (%) [2]: 24% and 41% | Population Healthy Nuclei (%) [2]: 63% and 33% | Population Hoechst High Intensity Objects (%) [2]: 3% and 4% | Population Membrane Permeable-Phenotype (%) [2]: 0% and 14% | Population Mitochondria Different-Phenotype (%) [2]: 25% and 11% | Population Mitotic Cells (%) [2]: 52% and 59% | Population Normal (%) [2]: 96% and 95% | Population Pyknosed Nuclei (%) [2]: 12% and 25% | Population Tubulin-Different-Phenotype (%) [2]: 86% and 73% | Total Cell Count [2]: 205 and 133 | Population Apoptotic (%) [3]: 52% and 46% | Population Fragmented Nuclei (%) [3]: 18% and 29% | Population Healthy Nuclei (%) [3]: 69% and 52% | Population Hoechst High Intensity Objects (%) [3]: 4% and 3% | Population Membrane Permeable-Phenotype (%) [3]: 0% and 7% | Population Mitochondria Different-Phenotype (%) [3]: 7% and 5% | Population Mitotic Cells (%) [3]: 47% and 53% | Population Normal (%) [3]: 95% and 96% | Population Pyknosed Nuclei (%) [3]: 12% and 17% | Population Tubulin-Different-Phenotype (%) [3]: 45% and 36% | Total Cell Count [3]: 173 and 176 | Population Apoptotic (%) [4]: 52% and 46% | Population Fragmented Nuclei (%) [4]: 22% and 40% | Population Healthy Nuclei (%) [4]: 69% and 39% | Population Hoechst High Intensity Objects (%) [4]: 2% and 1% | Population Membrane Permeable-Phenotype (%) [4]: 0% and 8% | Population Mitotic Cells (%) [4]: 47% and 53% | Population Normal (%) [4]: 97% and 98% | Population Pyknosed Nuclei (%) [4]: 8% and 20% | Population Tubulin-Different-Phenotype (%) [4]: 89% and 81% | Total Cell Count [4]: 199 and 127 | Population Apoptotic (%) [5]: 55% and 56% | Population Fragmented Nuclei (%) [5]: 17% and 32% | Population Healthy Nuclei (%) [5]: 71% and 54% | Population Hoechst High Intensity Objects (%) [5]: 3% and 2% | Population Membrane Permeable-Phenotype (%) [5]: 0% and 7% | Population Mitochondria Different-Phenotype (%) [5]: 9% and 5% | Population Mitotic Cells (%) [5]: 44% and 43% | Population Normal (%) [5]: 96% and 97% | Population Pyknosed Nuclei (%) [5]: 11% and 13% | Population Tubulin-Different-Phenotype (%) [5]: 57% and 56% | Total Cell Count [5]: 168 and 173 | Population Apoptotic (%) [6]: 84% and 58% | Population Fragmented Nuclei (%) [6]: 24% and 43% | Population Healthy Nuclei (%) [6]: 68% and 47% | Population Hoechst High Intensity Objects (%) [6]: 8% and 7% | Population Membrane Permeable-Phenotype (%) [6]: 0% and 6% | Population Mitotic Cells (%) [6]: 15% and 41% | Population Normal (%) [6]: 91% and 92% | Population Pyknosed Nuclei (%) [6]: 6% and 9% | Population Tubulin-Different-Phenotype (%) [6]: 91% and 78% | Total Cell Count [6]: 216 and 139

N#Cc1c(N)nc(SCc2csc(-c3ccc(Cl)cc3)n2)c(C#N)c1-c1ccc(OCCO)cc1 [CAPADENOSON]
Population Apoptotic (%) [1]: 43% and 27% | Population Healthy Nuclei (%) [1]: 80% and 43% | Population Hoechst High Intensity Objects (%) [1]: 2% and 1% | Population Membrane Permeable-Phenotype (%) [1]: 0% and 5% | Population Mitochondria Different-Phenotype (%) [1]: 10% and 11% | Population Mitotic Cells (%) [1]: 56% and 72% | Population Normal (%) [1]: 97% and 98% | Population Pyknosed Nuclei (%) [1]: 11% and 25% | Population Tubulin-Different-Phenotype (%) [1]: 38% and 55% | Total Cell Count [1]: 139 and 157 | Population Apoptotic (%) [2]: 31% and 41% | Population Fragmented Nuclei (%) [2]: 23% and 41% | Population Healthy Nuclei (%) [2]: 50% and 29% | Population Hoechst High Intensity Objects (%) [2]: 1% and 8% | Population Membrane Permeable-Phenotype (%) [2]: 0% and 20% | Population Mitochondria Different-Phenotype (%) [2]: 10% and 14% | Population Mitotic Cells (%) [2]: 68% and 58% | Population Normal (%) [2]: 98% and 91% | Population Pyknosed Nuclei (%) [2]: 25% and 29% | Population Tubulin-Different-Phenotype (%) [2]: 80% and 97% | Total Cell Count [2]: 172 and 128 | Population Apoptotic (%) [3]: 72% and 48% | Population Healthy Nuclei (%) [3]: 80% and 44% | Population Hoechst High Intensity Objects (%) [3]: 1% and 4% | Population Membrane Permeable-Phenotype (%) [3]: 0% and 6% | Population Mitotic Cells (%) [3]: 27% and 51% | Population Normal (%) [3]: 98% and 95% | Population Pyknosed Nuclei (%) [3]: 8% and 20% | Population Tubulin-Different-Phenotype (%) [3]: 34% and 71% | Total Cell Count [3]: 139 and 148 | Population Apoptotic (%) [4]: 38% and 41% | Population Fragmented Nuclei (%) [4]: 26% and 43% | Population Healthy Nuclei (%) [4]: 52% and 28% | Population Hoechst High Intensity Objects (%) [4]: 2% and 6% | Population Membrane Permeable-Phenotype (%) [4]: 0% and 17% | Population Mitochondria Different-Phenotype (%) [4]: 26% and 25% | Population Mitotic Cells (%) [4]: 61% and 58% | Population Normal (%) [4]: 97% and 93% | Population Pyknosed Nuclei (%) [4]: 20% and 27% | Population Tubulin-Different-Phenotype (%) [4]: 67% and 94% | Total Cell Count [4]: 179 and 131 | Population Apoptotic (%) [5]: 88% and 69% | Population Fragmented Nuclei (%) [5]: 16% and 38% | Population Healthy Nuclei (%) [5]: 77% and 43% | Population Hoechst High Intensity Objects (%) [5]: 2% | Population Membrane Permeable-Phenotype (%) [5]: 0% and 6% | Population Mitochondria Different-Phenotype (%) [5]: 7% and 12% | Population Mitotic Cells (%) [5]: 11% and 30% | Population Normal (%) [5]: 97% | Population Pyknosed Nuclei (%) [5]: 6% and 17% | Population Tubulin-Different-Phenotype (%) [5]: 37% and 60% | Total Cell Count [5]: 147 and 151 | Population Apoptotic (%) [6]: 81% and 36% | Population Fragmented Nuclei (%) [6]: 32% and 57% | Population Healthy Nuclei (%) [6]: 53% and 29% | Population Hoechst High Intensity Objects (%) [6]: 2% and 0% | Population Membrane Permeable-Phenotype (%) [6]: 0% and 11% | Population Mitochondria Different-Phenotype (%) [6]: 32% and 30% | Population Normal (%) [6]: 97% and 100% | Population Pyknosed Nuclei (%) [6]: 14% and 13% | Population Tubulin-Different-Phenotype (%) [6]: 78% and 95% | Total Cell Count [6]: 187 and 142
